Bioassay records as filed in PubChem.
The list is not random: actives were taken first. Their share in the collection is about 2.6%.
Rad51 HR inh = human RAD51 strand exchange inhibitors, primary screen, biochemical, fluorescence; inhibition, % at 10 µM; AID 1385, 2008; DNA repair protein RAD51 homolog 1 (Homo sapiens), Q06609; hRad51 DNA strand exchange, fluorescence dequenching; actives 0.085% (n = 200,000);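 active means inhibition above 40% at the single screening dose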;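 further: 0% = DMSO control wells and 100% = blanks with heterologous ssDNA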
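Assay system: Human Rad51 nucleoprotein filaments preassembled on unlabelled ssDNA | Reagent: Donor/quencher-labelled 47-bp dsDNA substrate | Doses: One concentration, 10 µM final | Times: 37 °C 15-min filament assembly, 30-min compound preincubation, 15-min exchange | Technique: Fluorescein emission 520 nm, excitation 485 nm | Benchmarks: Plate control and blank wells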
CHT PAM = CHT positive allosteric modulators, primary screen, cell-based, membrane potential dye, choline EC20 | High affinity choline transporter 1 (Homo sapiens), Q9GZV3 | CHT-expressing cells; stronger effect = higher value; LV-AA mutant CHT in HEK293 cells | B-score at 10 µM | actives 0.49% (n = 310,000);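 active means initial fluorescence not abnormally high and integrated response B-score, plate-corrected, over 3 SD above library mean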
Cl transport mod = KCC2 cotransporter modulators, thallium flux, primary screen, cell-based, HEK293 KCC2, FluoZin-2 fluorescence, MLSMR; actives 2.2% (n = 190,000); KCC2 cells, thallium flux FluoZin-2 fluorescence; B-score of Tl+ flux slope (higher = more flux/activation; lower = inhibition) at 10 µM; AID 1456, 2008; Solute carrier family 12 member 5 (Homo sapiens), Q9H2X9;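 active means thallium flux slope and its plate-corrected score both differing from the plate sample mean at a set confidence after two filtering rounds, in either direction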;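 further: slope of fluorescence scaled to starting intensity during 10 to 20 s after thallium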
CHT block = inhibitors of human choline transporter CHT; High affinity choline transporter 1 (Homo sapiens), Q9GZV3; AID 488975, 2010; B-score at 10 µM; CHT-expressing cells, membrane potential dye, choline response; stronger effect = lower value; actives 0.86% (n = 310,000);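 active means B-score over 3 SD under the library average, and starting fluorescence ratio not unusually high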;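 further: choline stimulus applied at its EC90 after an EC20 pre-addition; B-score computed on integrated fluorescence ratio after choline addition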
CHT activ conf = CHT activators, confirmation, cell-based, membrane potential dye, duplicate. shares compounds with CHT PAM. CHT-expressing cells, membrane potential dye fluorescence (FDSS); % of choline EC20–EC90 response window; HEK293 expressing CHT LV-AA mutant; choline added at its EC20. activation, % at 10 µM. actives 91% (n = 2,500). AID 504833, 2011;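 active means primary screen active, with duplicate mean activation above negative control mean plus 3 SD, cut at about 11% in these data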
HEK293 MP dye = membrane potential response in parental HEK293 cells, counter-screen for CHT activator project, cell-based, membrane potential dye. shares compounds with CHT PAM. membrane potential dye fluorescence (FDSS); measured after EC20 choline addition. ratio readout change at 10 µM, hits read low. actives 62% (n = 2,500);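 active means duplicate-averaged ratio beyond 3 SD from buffer wells, up or down, though filed actives are nearly all decreases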
The depositor's hits bear a star; i = inactive; . = not tested or not shown.

SMILES	Rad51 HR inh	CHT PAM	Cl transport mod	CHT block	CHT activ conf	HEK293 MP dye
CCOC(=O)c1c(N)n(C2CC(C)(C)NC(C)(C)C2)c2nc3ccccc3nc12	-1	6.7*	0.63	i	57*	-72*
CN(Cc1ccccc1)C(=O)c1[nH]cnc1C(=O)N[C@@H](Cc1ccccc1)C(=O)OC(C)(C)C	.	i	.	i	.	.
COc1ccc(C(C)n2c(C)c3c(C)nnc(C)c3c2C)cc1 (stereo unspecified)	5	6.6*	.	i	56*	-45*
O=C(Cn1cccn1)N1CCCC(Nc2ccc(F)c(F)c2)C1 (stereo unspecified)	.	i	.	i	.	.
Cn1cc(Br)c(C(=O)Nc2sc3c(c2C#N)CCC3)n1	5	i	-0.15	i	.	.
COc1cccc(-c2ccc(NC(=O)C3CCCN(CCCn4nc(C)cc4C)C3)cc2)c1 (stereo unspecified)	.	i	.	i	.	.
Cc1cc(C)n(-c2nc(SCCN(C)C)c3c4c(sc3n2)COC(C)(C)C4)n1	5	i	0.94	i	41*	-45*
COc1ccc(N2CC(C(=O)NC3=NCCS3)CC2=O)cc1 (stereo unspecified)	-1	i	-0.33	i	.	.
Nc1ccccc1-c1nc2ccccc2[nH]1	-9	i	-1.8	i	.	.
Cc1ccccc1OCC(O)CNC1CCC(NCC(O)COc2ccccc2C)CC1 (stereo unspecified)	.	i	.	i	21*	i
COc1ccc(C2=CSC3=NCCN23)cc1F	-1	7.2*	0.19	i	47*	-55*
COc1ccc(C)cc1NC(=O)C(OC(=O)C1CC1)c1ccccc1 (stereo unspecified)	-9	i	-2.2	i	.	.
Cc1cc(C)n(-c2c(F)c(F)c(CO)c(F)c2F)n1	-1	i	-1.1	i	.	.
Cc1ccc(C2C(C#N)=C(N)Oc3cc(C)oc(=O)c32)o1 (stereo unspecified)	8	i	0.43	i	.	.
COc1ccccc1N=C(C)C1=C(O)CC(c2ccccc2)CC1=O (stereo unspecified)	32	9.7*	-2.5	i	56*	i
CC(C)(C)OC(=O)COc1cc(OCC(=O)OC(C)(C)C)c2c(=O)cc(-c3ccccc3)oc2c1	-5	8.3*	-0.9	i	50*	i
COc1ccc2c3c(cccc13)C(=O)N(O)C2=O	-86	i	-0.21	i	41*	-30*
Cc1nc2ccccc2c2c1CC(C)S2 (stereo unspecified)	-7	i	.	i	42*	-53*
CC(C)c1ccccc1NC(=O)Cn1c(-c2ccccc2Cl)nc2ccccc21	0	i	-0.068	i	22*	i
CCCc1cc(-c2nc(N)ncc2-c2csc(C)n2)c(O)cc1OC	-6	i	-1.9	i	.	.
Cc1ccc(S(=O)(=O)NC(=O)Nc2ccc(F)cc2)cc1	1	i	1.5	i	.	.
COc1ccccc1OCC(O)Cn1c(=N)n(Cc2ccccc2)c2ccccc21 (stereo unspecified)	6	9.6*	-0.1	i	28*	i
Cc1ccc2nc(NC(=O)c3cccs3)sc2c1	-5	i	1.4	i	.	.
CCc1ccccc1NC(=O)c1ccc(-c2csc(C)n2)cc1	.	i	.	i	7	i
CCn1c(C)c(Br)c(=O)c(C(=O)OC)c1-c1ccc(Cl)cc1	.	i	.	i	.	.
CCN(c1ccc(C)cc1C)S(=O)(=O)c1nnc(NC(=O)C(C)(C)C)s1	.	i	.	i	.	.
O=C1N(Cc2cccc(Cl)c2)C[C@@H]2C[C@@H](c3cccn3-c3ccccn3)N3CCC[C@@]123	0	7.1*	0.93	i	53*	i
COc1ccc(NC(=O)CN(c2ccccc2C)S(C)(=O)=O)c(OC)c1	.	i	.	i	.	.
CCOC(=O)N=Nc1c(O)n(C)c2ccccc12	11	i	-0.81	i	.	.
